Measurements from article PMC3268052 (Journal of Molecular Biology, 2011).
Like-named read-outs stand apart in the source and are kept apart here. One block for each molecule: values may come before it.

What was measured:
PKR [1] = target: T1, PKR (Homo sapiens, UniProt P19525); assay: analytical ultracentrifugation; details: cited from earlier work
PKR [2] = target: T1, PKR; details: cited from earlier work
PKR [3] = target: T1, PKR; assay: PKR autophosphorylation activation assay; type: biochemical; details: 100 nM PKR, P50 buffer, 0.4 mM ATP, 20 min, 32 °C
Method in brief: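 Autophosphorylation of 100 nM PKR with heparin oligosaccharide activators over a concentration range. P50 buffer: 20 mM Hepes pH 7.5, 50 mM KCl, 5 mM MgCl2, 0.1 mM TCEP. Reactions contained 0.4 mM ATP plus 2 μCi [γ-32P]ATP and ran 20 min at 32 °C. Background autophosphorylation without activator and a 40-bp dsRNA (100 nM) served as references.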

PKR [4] = target: T1, PKR; assay: Fluorescence anisotropy competition of bdp8 with unlabeled dp8; type: binding; details: competition of 500 nM bdp8 + 500 nM PKR with unlabeled ligand
Method in brief: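 Unlabeled heparin oligosaccharide was titrated against 500 nM BODIPY-labeled oligosaccharide plus 500 nM PKR. Run in AU75 buffer (75 mM NaCl, 20 mM Hepes, 0.1 mM EDTA, 0.1 mM TCEP, pH 7.5) at 20 °C. Anisotropy read at excitation 488 nm and emission 515 nm, with 5 min equilibration between points. The competition curve was fitted to yield Kd, which sets the fixed β11 value.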

PKR [5] = target: T1, PKR; type: binding
Method in brief: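 PKR was purified via heparin–Sepharose then hydroxyapatite and titrated into 15 nM BODIPY-labeled heparin oligosaccharides (dp2–dp8) in AU75 buffer, pH 7.5, 20 °C; NaCl was raised to 100 or 125 mM where noted. Excitation 488 nm and emission 515 nm, 6 nm bandwidths. Each point averages three 5-s background-corrected reads, with 5 min equilibration. Kd came from a hyperbolic fit, and fold-difference is the ratio of Kd values.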

PKR [6] = target: T1, PKR; assay: Sedimentation velocity; type: binding; details: for s(P2H2) / s(PH): uncorrected
[7] = target: the molecule itself; assay: sedimentation velocity analytical ultracentrifugation
[8] = Model A with L22 fixed equal to L20, SV

T1 sequence (P19525 whole entry): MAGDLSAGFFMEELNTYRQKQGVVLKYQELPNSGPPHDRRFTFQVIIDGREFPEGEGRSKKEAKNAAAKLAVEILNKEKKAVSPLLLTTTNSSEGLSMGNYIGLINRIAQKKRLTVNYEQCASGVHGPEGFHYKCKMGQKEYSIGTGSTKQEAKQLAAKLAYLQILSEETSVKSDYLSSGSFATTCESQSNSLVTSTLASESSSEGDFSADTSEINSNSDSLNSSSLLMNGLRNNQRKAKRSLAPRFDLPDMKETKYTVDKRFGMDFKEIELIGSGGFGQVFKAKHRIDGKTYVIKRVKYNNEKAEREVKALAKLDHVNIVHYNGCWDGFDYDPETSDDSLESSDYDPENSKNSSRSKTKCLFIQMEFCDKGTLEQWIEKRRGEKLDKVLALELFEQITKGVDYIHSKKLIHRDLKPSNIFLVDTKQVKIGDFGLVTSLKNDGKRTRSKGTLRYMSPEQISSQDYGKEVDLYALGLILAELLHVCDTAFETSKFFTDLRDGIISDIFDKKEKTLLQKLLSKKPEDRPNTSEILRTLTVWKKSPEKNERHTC

Molecule: PKR (from UniProt P19525)
Kd (PKR [1]): 500 µM

Molecule: heparin disaccharide [dp2]
Fold weaker binding affinity than dp8 (PKR [5]): ~150 fold | Kd (PKR [5]; BODIPY-labeled oligosaccharide, 75 mM NaCl): 32.6 ± 7.4 µM

B1: PKR (protein)
chain: AGDLSAGFFMEELNTYRQKQGVVLKYQELPNSGPPHDRRFTFQVIIDGREFPEGEGRSKKEAKNAAAKLAVEILNKEKKAVSPLLLTTTNSSEGLSMGNYIGLINRIAQKKRLTVNYEQCASGVHGPEGFHYKCKMGQKEYSIGTGSTKQEAKQLAAKLAYLQILSEETSVKSDYLSSGSFATTCESQSNSLVTSTLASESSSEGDFSADTSEINSNSDSLNSSSLLMNGLRNNQRKAKRSLAPRFDLPDMKETKYTVDKRFGMDFKEIELIGSGGFGQVFKAKHRIDGKTYVIKRVKYNNEKAEREVKALAKLDHVNIVHYNGCWDGFDYDPETSDDSLESSDYDPENSKNSSRSKTKCLFIQMEFCDKGTLEQWIEKRRGEKLDKVLALELFEQITKGVDYIHSKKLIHRDLKPSNIFLVDTKQVKIGDFGLVTSLKNDGKRTRSKGTLRYMSPEQISSQDYGKEVDLYALGLILAELLHVCDTAFETSKFFTDLRDGIISDIFDKKEKTLLQKLLSKKPEDRPNTSEILRTLTVWKKSPEKNERHTC
Kd [7]: 404 µM

Second part, led by results:

Activation of PKR autophosphorylation (PKR [3]): stimulated
Molecule: heparin hexasaccharide [dp6]
Activation of PKR, relative activity in earlier studies (PKR [2]): considerably less active than dp8

Kd (PKR [4]): 0.262 ± 0.021 µM | Kd (PKR [5]; 15 nM labeled heparin oligosaccharide, 75 mM NaCl, 20 °C, hyperbolic fit): 0.224 µM | Kd (PKR [5]; 100 mM NaCl): 2.61 ± 0.05 µM | Kd (PKR [5]; 125 mM NaCl): 19 ± 1.9 µM | Enhancement of PKR dimerization affinity (PKR [6]): about 4 fold | g(s*) peak maximum (PKR [6]; 60 μM dp8, 2 μM PKR): ~ 4.0 S | g(s*) peak maximum (PKR [6]; 60 μM dp8, 16 μM PKR): about 4.4 S | s(P2H2) (PKR [6]; [8]): 6.21 Svedbergs | s(PH) (PKR [6]; [8]): 4.14 Svedbergs | s(P2H2) (PKR [6]; Model A, SV): 5.98 Svedbergs | s(PH) (PKR [6]; Model A, SV): 3.98 Svedbergs | Frictional ratio f/f0 of PKR upon binding of dp8 (PKR [6]; decrease from 1.56 for free PKR monomer): 1.47 | Activation of PKR autophosphorylation (PKR [3]): stimulated
Molecule: heparin octasaccharide [dp8]
